This is a sample that favours compounds with a hit; in the whole collection about 1.5% have one here.
CCR6 antag: antagonists of human CCR6 receptor; P51684; CHO-K1 CCR6 PathHunter beta-arrestin, luminescence, CCL20-stimulated; inhibition, % at 20 µM; actives 0.49% (n = 340,000);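 active = compounds whose inhibition of the agonist-driven luminescence signal at 20 µM reaches about 50%, limit read from the data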;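 also: cells stimulated with CCL20 at 14 nM final; plate controls were DMSO with CCL20 for no effect and DMSO without agonist for full effect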
Target sequence (P51684 whole entry, looked up): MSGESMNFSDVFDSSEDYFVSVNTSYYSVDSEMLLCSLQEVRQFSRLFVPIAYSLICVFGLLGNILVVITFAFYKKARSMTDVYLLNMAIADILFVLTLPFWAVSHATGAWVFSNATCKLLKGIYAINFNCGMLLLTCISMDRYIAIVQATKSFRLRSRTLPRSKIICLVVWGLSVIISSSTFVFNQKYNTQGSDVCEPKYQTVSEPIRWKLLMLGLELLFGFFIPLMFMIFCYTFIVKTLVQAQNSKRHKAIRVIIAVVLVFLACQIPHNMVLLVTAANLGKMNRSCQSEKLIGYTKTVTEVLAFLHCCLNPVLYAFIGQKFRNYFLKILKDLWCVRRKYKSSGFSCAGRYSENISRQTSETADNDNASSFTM
APJ antagonist: blocks the human apelin receptor APJ; P35414; CHO-K1 APJ beta-arrestin complementation, luminescence; inhibition, % at 20 µM; actives 0.32% (n = 330,000); AID 2521;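 active = inhibition above about 40% at 20 µM, limit read from the data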;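 also: cells challenged with 10 nM apelin-13 agonist together with compound; plate controls were apelin-13 plus DMSO wells for no effect and DMSO wells lacking apelin-13 for full effect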
CXCR6 block: blocks human CXCR6 beta-arrestin recruitment. CHO-K1 PathHunter CXCR6 beta-arrestin, luminescence. O00574. actives 0.36% (n = 360,000). AID 602244. inhibition, % at 20 µM; in the data active = inhibition above about 34%, passing the limit was not always enough;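 also: antagonist mode with CXCL16 agonist at 10 nM final; 0% = 10 nM CXCL16 with DMSO and 100% = unstimulated wells without agonist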
EBI2 antag: blocks human EBI2 receptor beta-arrestin signaling | P32249 | EBI2 beta-arrestin recruitment, luminescence, 7a,25-OHC stimulated | inhibition, % at 5 µM | actives 0.81% (n = 360,000); in the data active = inhibition above about 38%;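 also: enzyme fragment complementation signal reports receptor beta-arrestin coupling in cells; 0% = agonist plus DMSO wells and 100% = wells without agonist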
APJ agonist: activates the human apelin receptor APJ | P35414 | CHO-K1 APJ PathHunter beta-arrestin, luminescence; 0% DMSO wells, 100% apelin | activation, % at 20 µM | actives 0.11% (n = 330,000) | AID 2520;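 active = activation more than six SD over the plate average, tested at 20 µM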;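 also: 0% = DMSO alone and 100% = apelin-13 at 10 nM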
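Test system – PathHunter CHO-K1 APJ (AGTRL-1) beta-arrestin reporter cells · Input – 1000 cells/well · Compound – single test compound dose, 20 µM final, 1% DMSO · Times – compound stimulation 90 min at 25 °C, detection 60 min · Technique – beta-gal luminescence · Read-out basis – APJ–arrestin association signal · Control set – negative DMSO alone, positive Apelin-13 at 10 nM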
APJ ag confirm: APJ receptor agonism confirmation; shares compounds with APJ agonist; CHO-K1 APJ PathHunter beta-arrestin, luminescence; activation, % at 20 µM; actives 10% (n = 310); AID 2764;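 active = activation above 40%, taking the highest of four retests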;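 also: plate controls were DMSO wells for no effect and apelin-13 at 10 nM for full effect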
Active calls of the source: *; · = no result given.

SMILES	CCR6 antag	APJ antagonist	CXCR6 block	EBI2 antag	APJ agonist	APJ ag confirm
COc1ccc([N+](=O)[O-])cc1C(=O)Nc1ccc(Cc2ccncc2)cc1	7	8	-2	6	16*	12
COC/C=C/C1=CC2=CC(=O)C(C)(OC(=O)c3cnc4ccccc4n3)C(=O)C2=CN1C1CCCC1 (stereo not drawn)	·	-55	·	·	122*	21
COc1cc2ccccc2cc1C(=O)Nc1ccc(N2CCN(C(=O)C(C)C)CC2)cc1	1	-29	6	21	20*	11
Cc1c(C(=O)N2CCN(c3ncccn3)CC2)oc2ccc(F)cc12	4	3	-7	38	0	·
CC(Nc1ccc(Br)cc1)C(=O)N/N=C/c1ccccc1OCc1ccccc1 (stereo not drawn)	17	16	8	15	-4	·
CC(C)CNc1nnnc2c1sc1nc(N3CCOCC3)c3c(c12)CCCC3	17	15	17	22	0	·
CC1=C(C(=O)OCc2ccccc2)C(c2cccc(F)c2)NC(=O)N1 (stereo not drawn)	-3	12	-22	0	19*	8
Fc1ccc(C(c2nnnn2Cc2cccs2)N2CCN(c3ccccc3)CC2)cc1 (stereo not drawn)	8	16	8	12	-3	·
C=CCn1c(SCCC)nc(O)cc1=O	1	-2	-6	-11	34*	4
CCc1nnc(NC(=O)CSc2nc3cccnc3n2C2CCCCC2)s1	10	0	10	7	53*	62*
Oc1[nH]c2ccccc2c1N=NC(=S)NCC1CCCO1 (stereo not drawn)	23	35	6	3	-2	·
CCSc1ccc(/C(N)=N/OC(=O)c2cccs2)cn1	-32	-168	-43	-18	43*	11
Cc1cc(N2CCCC2=O)ccc1S(=O)(=O)NC1CCCCC1	2	3	-5	-15	-2	·
O=C(O)CCN1C(=O)/C(=C/c2ccc(-c3nc4ccccc4s3)o2)SC1=S	22	-6	32	-1	-5	·
O=C(COc1ccccc1)NNC(=O)c1cc2ccccc2o1	-9	8	2	1	3	·
COc1ccccc1C(=O)Nc1nc(-c2ccc(S(=O)(=O)N3CCOCC3)cc2)cs1	-7	-32	-23	-37	45*	4
CN(C)c1ncnc2c1ncn2[C@H]1CN(Cc2ccc(F)cc2)C[C@@H](CO)O1	·	·	-10	3	·	·
COc1ccc(-c2cn3c(C)c(C(=O)Nc4cccc(NC(C)=O)c4)sc3n2)cc1	6	-31	-10	41	17*	17
CCN(CC)CCCNC(=O)c1cc(Cl)c(NC(=O)C2=C(C)OCCS2)cc1OC	7	14	1	-8	13*	30
CCOc1ccc2nc(N3C(=O)/C(=C/c4ccc(Cl)cc4)NC3=S)sc2c1	5	·	7	-8	·	·
CC[n+]1c(/C=C/N(C)c2ccccc2)n(-c2ccccc2)c2ccc(-c3nc4ccccc4s3)cc21	22	9	14	21	26*	-2
COc1cc2ccccc2cc1C(=O)Nc1ccc(N2CCN(C)CC2)cc1	13	1	0	3	3	·
CC(=O)Sc1nc(-c2ccccc2)[nH]c1S(=O)(=O)c1ccc(C)cc1	-6	-4	·	·	2	·
Cc1ccc(C)c(S(=O)(=O)/N=C2\C=C(NS(=O)(=O)c3ccccc3)C(=O)c3ccccc32)c1	45	37	34	9	-3	·
O=C(NC(Cc1ccccc1)C(=O)N1CCN(S(=O)(=O)c2ccccc2F)CC1)c1ccccc1 (stereo not drawn)	0	7	0	4	26*	9
SMILES	CCR6 antag	APJ antagonist	CXCR6 block	EBI2 antag	APJ agonist	APJ ag confirm
CC(=O)N1CCC2(CC1)CC(=O)c1cc(OCC(=O)N3CCCC3)ccc1O2	6	14	6	3	0	·
O=C(Nc1ccc(Cl)c([N+](=O)[O-])c1)ONC1=NCCCCC1	-15	-60	-9	-11	16*	18
COc1ccc(CCNC(=S)Nc2ccc(C(C)C)cc2)cc1	15	0	-5	24	-1	·
CC(=O)Nc1ccc(Nc2nc(-c3cc4ccccc4oc3=O)cs2)cc1	-8	-3	-16	-14	17*	16
CCN1CCc2c(OCc3ccc(C)cc3)cccc2C1=O	10	-1	-5	-1	-3	·
CCOC(=O)c1c(NC(=O)C2C3C=CC(CC3)C2C(=O)O)sc(C)c1C (stereo not drawn)	-18	21	-8	2	-11	·
Cn1ncc2c(O/N=C(\N)c3ccc(C(C)(C)C)cc3)ncnc21	-32	-65	-34	2	27*	62*
CCC(C)NC(=O)c1ccc(NC(=O)CC2SC(N3CCCC3)=NC2=O)cc1 (stereo not drawn)	21	-5	1	9	-5	·
O=C(O)C1CCCCC1C(=O)NC(c1ccccc1)c1ccccc1 (stereo not drawn)	10	-21	3	2	0	·
CN(C)S(=O)(=O)c1ccc(-c2csc(N/N=C/c3ccc(O)cc3)n2)cc1	7	-99	8	-14	16*	-2
N/C(=N\OC(=O)c1ccccc1)c1ccncc1	-9	-59	-1	-7	4	·
CCCCc1ccc(N/C(N)=N/c2nc(C)cc(C)n2)cc1	-2	-28	3	-18	43*	17
N#CC1=C(c2ccccc2)/C(=C/c2ccccc2)OC1=O	64*	-18	35	5	17*	12
N#Cc1nc(-c2ccc(OCc3ccc(Cl)cc3)cc2)oc1N1CCOCC1	7	1	3	-16	25*	4
CC(C)CCN(C(=S)NC(=O)C1CCCCC1)c1c(N)n(Cc2ccccc2)c(=O)[nH]c1=O	0	-7	8	2	33*	39
CCOC(=O)/C(=C/C=C/c1ccccc1)NC(=O)c1ccccc1	13	12	1	6	-3	·
Nc1c(S(=O)(=O)c2ccccc2)csc1C(=O)O	10	-11	-2	-4	-2	·
O=C(CSCc1ccc(F)cc1)NCc1ccco1	1	14	-5	-2	1	·
CN1C(=O)/C(=N\OC(=O)c2cccc3ccccc23)c2ccccc21	32	20	32	27	-3	·
O=C(COc1ccc(F)c(Cl)c1)Nc1ccc(N2CCOCC2)cc1	10	20	-6	-10	-3	·
COc1ccc(-c2nc3ccccc3[nH]2)cc1	-1	6	-2	-6	1	·
Cc1ccccc1NS(=O)(=O)c1cccc(-c2nnc(-c3ccccc3)o2)c1	11	3	10	5	-4	·
CCN(CC)CCNC(=O)c1ccc(NC(=O)c2cc(-c3ccco3)nc3ccccc23)cc1	7	-19	4	5	55*	2
Nc1nccnc1C(=O)OCC(=O)N1CCN(S(=O)(=O)c2ccc(Cl)cc2)CC1	8	2	-4	-5	-3	·
CCOc1cc2[nH]c(=S)n(CCC(=O)N3CCc4ccccc4C3)c(=O)c2cc1OCC	-18	-11	-2	-7	53*	48*
COc1cccc(C(NC(=O)C2CCN(CCCOc3ccccc3)CC2)c2ccccn2)c1 (stereo not drawn)	·	·	8	8	·	·

Compound activity as filed in PubChem BioAssay.
